Only some compounds are listed: those with a hit (about 3.5% of all), similar ones and a draw of the others.
RGS4 pot – RGS4 potentiators or activators, primary screen, cell-based, HEK293 M3R inducible RGS4, calcium flux; B-score at 10 µM; carbachol calcium flux Fluo4; hits give low values; 310,000 tested, 0.92% active;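 active = B-score of the integrated calcium signal more than 4 SD below the library mean, with starting fluorescence not abnormally high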;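 note: negative B-score means reduced calcium response which marks RGS4 activation or potentiation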
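Also added: carbachol at ECmax as muscarinic agonist stimulus; Assay system: HEK293 cells with stable M3R and inducible RGS4; Timing: overnight RGS4 induction, 30 min dye load 37 °C, 20 min compound RT; Measured by: Fluo4-AM (2 µM) calcium-flux fluorescence, kinetic read.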
MrgX1 agonist – agonists of human MrgX1 receptor, primary screen, HEK293 cells, Fluo-4 calcium flux; Fluo-4 calcium fluorescence, agonist mode; hits give high values; B-score at 10 µM; 310,000 tested, 0.44% active; AID 588627, 2011;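 active = calcium response B-score plate-corrected fluorescence ratio at least 3 library SD, with starting fluorescence B-score inside 5 SD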
Target sequence (Q96LB2 whole entry, looked up): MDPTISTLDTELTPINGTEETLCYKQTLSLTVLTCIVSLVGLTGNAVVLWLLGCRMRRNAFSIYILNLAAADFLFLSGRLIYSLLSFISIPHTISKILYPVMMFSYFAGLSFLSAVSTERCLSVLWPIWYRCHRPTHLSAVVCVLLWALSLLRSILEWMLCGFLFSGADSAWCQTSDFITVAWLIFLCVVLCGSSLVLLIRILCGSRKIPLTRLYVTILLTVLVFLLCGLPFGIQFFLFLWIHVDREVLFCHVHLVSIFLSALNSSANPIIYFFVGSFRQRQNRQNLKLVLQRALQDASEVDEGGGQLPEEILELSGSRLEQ
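Material: HEK293 cells stably expressing human MrgX1 receptor | Quantity: 15,000 cells per well | Times: Cells plated overnight, dye loaded 0.5 h 37 °C, 0.5 h room temperature | Measured by: Kinetic Fluo-4 NW fluorescence of intracellular calcium | Control set: Positive and negative controls per plate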
RGS4 block – RGS4 inhibitors, primary screen, cell-based, HEK293 M3R inducible RGS4, calcium flux. B-score at 10 µM. Regulator of G-protein signaling 4 (Homo sapiens), P49798. 310,000 tested, 0.45% active. Fluo-4 calcium flux; hits give high values; triggered by carbachol at its EC20;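 active = B-score, a plate-corrected calcium signal, over three deviations above library mean, with baseline fluorescence within five deviations of library mean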;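 note: RGS4 expression induced by doxycycline in cells with stable M3 receptor; B-score is computed from the integrated fluorescence ratio over baseline after carbachol; higher B-score means a larger calcium signal and so more RGS4 inhibition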
MrgX1 antag – antagonists of human MrgX1 receptor, primary screen, HEK293 cells, Fluo-4 calcium flux; Mas-related G-protein coupled receptor member X1 (Homo sapiens), Q96LB2; B-score at 10 µM; 310,000 tested, 1.3% active; AID 588676, 2011; BAM8-22 antagonism; hits give low values;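 active = calcium-response B-score plate-corrected more than 3 library SD below zero, starting fluorescence within 5 deviations, no agonist response on first addition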;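 note: peak minus trough fluorescence over baseline after final BAM8-22 challenge near maximal dose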
MrgX1 allo act – positive allosteric modulators of MrgX1, primary screen, HEK293 cells, Fluo-4 calcium flux. AID 588675, 2011. B-score at 10 µM. Mas-related G-protein coupled receptor member X1 (Homo sapiens), Q96LB2. FDSS; hits give high values. 310,000 tested, 0.63% active;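 active = plate-corrected calcium response at least 3 library SD above typical, normal starting fluorescence, not activating the receptor alone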;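 note: compound read alongside a low EC10 to EC30 dose of BAM8-22 agonist; peak minus trough fluorescence over baseline measured at the second addition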
RGS4 inh valid – enhanced carbachol calcium response, M3R/RGS4 cells, RGS4 inhibitor project, cell-based, validation screen, HEK293 M3R/RGS4, calcium flux. shares compounds with RGS4 block. carbachol calcium Fluo-4 fluorescence; carbachol added at its EC20; 0 = buffer wells, 100 = carbachol control. calcium response, % at 10 µM. 1,700 tested, 65% active. AID 492999, 2010;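 active = duplicate-averaged calcium response above the buffer-only control mean plus 5 SD of those controls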;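 note: integrated fluorescence ratio F max minus min over baseline F0; higher response in RGS4-induced cells means RGS4 inhibition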
RGS4 uninduced – carbachol calcium response in non-induced M3R cells, confirmation, counter-screen for RGS4 inhibitor project, cell-based, HEK293 M3R | shares compounds with RGS4 block | carbachol calcium Fluo-4; submaximal (EC20) carbachol stimulus; buffer wells 0%, carbachol control wells 100% | activity (percent), % at 10 µM | 1,900 tested, 20% active; call rule not given here;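 note: RGS4 induction absent so cells express M3R without RGS4; higher means more calcium signal and flags a non-specific hit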
RGS4 inh ctr2 – second counter-screen for RGS4 inhibitors: non-induced cells without carbachol; HEK293 M3R/RGS4 non-induced, Fluo-4 calcium, no carbachol; normalised: buffer wells 0%, carbachol wells 100%; AID 493001; shares compounds with RGS4 block; 1,900 tested, 22% active; calcium response (agonist-mode artifact), % at 10 µM;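 active = duplicate-averaged calcium rise in uninduced cells above buffer wells' mean plus 5 SD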
* hit, by the source's call; i = inactive; . = no result shown.

SMILES | RGS4 pot | MrgX1 agonist | RGS4 block | MrgX1 antag | MrgX1 allo act | RGS4 inh valid | RGS4 uninduced | RGS4 inh ctr2
C[N+]1(C)[C@@H]2CC[C@H]1CC(OC(=O)C(CO)c1ccccc1)C2 (stereo partly drawn) | i | i | i | i | i | . | . | .
CCCCOCCCN1C(C)=CC(=C2C(=O)NC(=S)NC2=O)C=C1C | i | i | i | i | i | . | . | .
Cn1c(O)c(/C=C/C=Nc2ccccc2)c(=O)n(C)c1=S | i | i | i | -8.5* | i | . | . | .
Cc1c(C)c2ccc(OCC(=O)N3C[C@H]4C[C@@H](C3)c3cccc(=O)n3C4)c(C)c2oc1=O | -8.7* | i | i | i | i | . | . | .
COc1ccc(N2C(=O)NC(=O)/C(=C\c3cn(CC(=O)N4CCOCC4)c4ccccc34)C2=O)c(OC)c1 | i | i | 8.7* | i | i | 16%* | i | 8.5%*
CCC1C(C#N)=C(N)Oc2c1c(=O)oc1ccccc21 (stereo not drawn) | i | i | i | i | i | . | . | .
COc1cc(C(c2c(C)[nH]n(-c3ccccc3)c2=O)c2c(C)[nH]n(-c3ccccc3)c2=O)cc(OC)c1OC | i | i | 6* | i | i | 14%* | i | i
O=C1/C(=C\c2ccc([N+](=O)[O-])cc2)N2CCC1CC2 | i | i | 5.9* | i | i | 5.0%* | i | i
O=C1NC(=S)NC(=O)C1=Cc1ccc2c(c1)CCN2CCCCl | i | i | 10* | i | i | 42%* | i | i
COc1ccc(CN2C(=O)NC(=O)/C(=C\c3cc(OC)c(OC)c(OC)c3)C2=O)cc1 | i | i | i | i | i | . | . | .
COc1ccc(CN2C(=O)NC(=O)/C(=C/c3ccc([N+](=O)[O-])s3)C2=O)cc1 | i | i | 8.9* | i | i | 29%* | i | i
COc1cc(O)cc2c1C(=O)OC(C)CCCC(=O)CCC/C=C\2 (stereo not drawn) | i | i | i | i | i | . | i | i
CCCCC(C)C(OC(=O)CC(CC(=O)O)C(=O)O)C(CC(C)CC(O)CCCCC(O)CC(O)C(C)N)OC(=O)CC(CC(=O)O)C(=O)O (stereo not drawn) | . | i | . | i | i | . | . | .
CN(C)P(=O)(CCl)Nc1ccccc1 (stereo not drawn) | i | i | i | i | i | . | . | .
Cc1cc(C)cc(N2C(=O)NC(=O)/C(=C\C=C\c3ccco3)C2=O)c1 | i | i | 23* | i | i | 59%* | 80%* | 36%*
CCN1C[C@@]2(COC)C3[C@@H](OC)[C@H]4[C@@H]1[C@@]3(C1C[C@H]3[C@H](OC(=O)c5ccccc5)C1[C@]4(OC(C)=O)C[C@H]3OC)[C@@H](OC)C[C@H]2O (stereo partly drawn) | i | i | i | i | i | . | . | .
CN1CCc2cccc(Cl)c2CC1 | . | i | . | i | i | . | . | .
CN1C(=O)C(=Cc2c(OCc3cnc(Cl)s3)ccc3ccccc23)C(=O)N(C)C1=O | i | i | i | i | i | . | . | .
Cc1cccc(NP(=O)(Oc2ccccc2F)Oc2ccccc2F)c1C | i | i | 4.9* | i | i | i | i | i
COc1ccc(CNCCc2c(C)[nH]c3ccc(OC(F)(F)F)cc23)c(OC)c1 | i | i | i | -4.7* | i | . | . | .
